In brackets after ≈: the same amount, converted by molar mass.
Experiments:
Staphylococcus aureus [1] = experiment: Half life in methicillin-resistant Staphylococcus aureus WB2 at 1 g administered every 12 hrs for 4 days in in vitro pharmacokinetic-pharmacodynamic model with simulated endocardial vegetations; format: ADME, organism-based; conditions: in vivo
Method in brief: (§1)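 Duplicate samples taken from the model injection port over 0–192 h and stored at −70°C. Daptomycin assayed by Micrococcus luteus ATCC 9341 disk microbioassay (standards 2.5–150 mg/liter; detection limit 2.5 mg/liter). Vancomycin assayed by fluorescence polarization immunoassay (detection limit 2 mg/liter). Cmax and half-life derived by the trapezoidal method.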

Staphylococcus aureus [2] = experiment: Cmax in methicillin-resistant Staphylococcus aureus 675 at 6 mg/kg administered daily for 4 days pretreated with 1 g vancomycin administered every 12 hrs for 4 days in in vitro pharmacokinetic-pharmacodynamic model with simulated endocardial vegetations; format: ADME, organism-based; set-up: dose 6 mg/kg; conditions: in vivo, 96 h; method in brief: as §1
Staphylococcus aureus [3] = experiment: AUC(0-24 hrs)/MIC(broth) in methicillin-susceptible Staphylococcus aureus 616 at 1 g administered every 12 hrs for 4 days in in vitro pharmacokinetic-pharmacodynamic model with simulated endocardial vegetations; format: functional
Method in brief: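 S. aureus simulated endocardial vegetations (fibrin/platelet clots, ~10^9 CFU/g) suspended in a 250-ml one-compartment model at 37°C, medium pumped to mimic half-life; vancomycin bolus every 12 h (target Cmax 30, Cmin 10 mg/liter) for 4 days. Duplicate runs. Drug levels by fluorescence polarization immunoassay; AUC0-24 by trapezoidal method, divided by broth microdilution MIC (CLSI).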

Staphylococcus aureus [4] = experiment: Half life in methicillin-resistant Staphylococcus aureus WB2 at 6 mg/kg administered daily for 4 days pretreated with 1 g vancomycin administered every 12 hrs for 4 days in in vitro pharmacokinetic-pharmacodynamic model with simulated endocardial vegetations; format: ADME, organism-based; set-up: dose 6 mg/kg; conditions: in vivo, 96 h; method in brief: as §1
Staphylococcus aureus [5] = experiment: Cmax in methicillin-susceptible Staphylococcus aureus 616 at 10 mg/kg administered daily for 4 days pretreated with 1 g vancomycin administered every 12 hrs for 4 days in in vitro pharmacokinetic-pharmacodynamic model with simulated endocardial vegetations; format: ADME, organism-based; set-up: dose 10 mg/kg; conditions: in vivo, 96 h; method in brief: as §1
Staphylococcus aureus [6] = experiment: Antimicrobial activity against methicillin-susceptible Staphylococcus aureus 616; format: functional
Method in brief: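 MIC by broth microdilution in SMHB or by Etest, following CLSI guidelines. MBC defined as 99.9% killing of the starting inoculum, from 5 μl of the MIC well and all other growth-inhibited wells plated onto agar.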

Staphylococcus aureus [7] = experiment: microbe, parasite or virus in culture; conditions: 36132
Staphylococcus aureus [8] = experiment: Cmax in methicillin-resistant Staphylococcus aureus WB1 at 6 mg/kg administered daily for 4 days pretreated with 1 g vancomycin administered every 12 hrs for 4 days in in vitro pharmacokinetic-pharmacodynamic model with simulated endocardial vegetations; format: ADME, organism-based; set-up: dose 6 mg/kg; conditions: in vivo, 96 h; method in brief: as §1
Staphylococcus aureus [9] = experiment: Half life in methicillin-susceptible Staphylococcus aureus 616 at 10 mg/kg administered daily for 4 days pretreated with 1 g vancomycin administered every 12 hrs for 4 days in in vitro pharmacokinetic-pharmacodynamic model with simulated endocardial vegetations; format: ADME, organism-based; set-up: dose 10 mg/kg; conditions: in vivo, 96 h; method in brief: as §1
Staphylococcus aureus [10] = experiment: Half life in methicillin-resistant Staphylococcus aureus 675 at 6 mg/kg administered daily for 4 days pretreated with 1 g vancomycin administered every 12 hrs for 4 days in in vitro pharmacokinetic-pharmacodynamic model with simulated endocardial vegetations; format: ADME, organism-based; set-up: dose 6 mg/kg; conditions: in vivo, 96 h; method in brief: as §1
Staphylococcus aureus [11] = experiment: Half life in methicillin-resistant Staphylococcus aureus 36132 at 6 mg/kg administered daily for 4 days pretreated with 1 g vancomycin administered every 12 hrs for 4 days in in vitro pharmacokinetic-pharmacodynamic model with simulated endocardial vegetations; format: ADME, organism-based; set-up: dose 6 mg/kg; conditions: in vivo, 96 h; method in brief: as §1
Staphylococcus aureus [12] = experiment: microbe, parasite or virus in culture; conditions: 675
Staphylococcus aureus [13] = experiment: Antimicrobial activity against methicillin-resistant Staphylococcus aureus WB1
Staphylococcus aureus [14] = experiment: Antimicrobial activity against methicillin-susceptible Staphylococcus aureus 616 at 6 mg/kg administered daily for 8 days in in vitro pharmacokinetic-pharmacodynamic model with simulated endocardial vegetations; format: functional
Method in brief: (§2)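 S. aureus SEVs (≈10^9 CFU/g inoculum in human cryoprecipitate plus platelets) suspended in a 250-ml one-compartment model at 37°C. Fresh medium pumped to simulate drug half-lives; drug given as boluses over 8 days; duplicate models. Two SEVs removed per model at each time point (0–192 h), homogenized, plated on TSA 35°C 24 h. Log10 CFU/g reduction read from time-kill curves; detection limit 2.0 log10 CFU/g.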

Staphylococcus aureus [15] = experiment: Antimicrobial activity against methicillin-susceptible Staphylococcus aureus 616 at 6 mg/kg administered daily for 4 days in in vitro pharmacokinetic-pharmacodynamic model with simulated endocardial vegetations; format: functional
Method in brief: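 SEVs (clot of cryoprecipitate, platelets and organism) were suspended in a 250-ml, 37°C model with bolus dosing and pump clearance simulating half-lives. Daptomycin was given every 24 h (Cmax 98.6, Cmin 6.2 mg/liter) after 4 days of vancomycin 1 g q12h or no treatment. SEVs were sampled to 192 h, homogenized and plated (35°C, 24 h) for CFU/g; T99.9 was derived. Runs were done in duplicate.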

Staphylococcus aureus [16] = experiment: Half life in methicillin-susceptible Staphylococcus aureus 616 at 6 mg/kg administered daily for 4 days pretreated with 1 g vancomycin administered every 12 hrs for 4 days in in vitro pharmacokinetic-pharmacodynamic model with simulated endocardial vegetations; format: ADME, organism-based; set-up: dose 6 mg/kg; conditions: in vivo, 96 h; method in brief: as §1
Staphylococcus aureus [17] = experiment: Antimicrobial activity against methicillin-resistant Staphylococcus aureus WB2
Staphylococcus aureus [18] = experiment: Half life in methicillin-resistant Staphylococcus aureus WB1 at 6 mg/kg administered daily for 4 days pretreated with 1 g vancomycin administered every 12 hrs for 4 days in in vitro pharmacokinetic-pharmacodynamic model with simulated endocardial vegetations; format: ADME, organism-based; set-up: dose 6 mg/kg; conditions: in vivo, 96 h; method in brief: as §1
Staphylococcus aureus [19] = experiment: Cmax in methicillin-resistant Staphylococcus aureus WB2 at 6 mg/kg administered daily for 4 days pretreated with 1 g vancomycin administered every 12 hrs for 4 days in in vitro pharmacokinetic-pharmacodynamic model with simulated endocardial vegetations; format: ADME, organism-based; set-up: dose 6 mg/kg; conditions: in vivo, 96 h; method in brief: as §1
Staphylococcus aureus [20] = experiment: Antimicrobial activity against methicillin-susceptible Staphylococcus aureus 616 at 6 mg/kg administered daily for 8 days pretreated with 1 g vancomycin administered every 12 hrs for 4 days in in vitro pharmacokinetic-pharmacodynamic model with simulated endocardial vegetations; format: functional; method in brief: as §2
Staphylococcus aureus [21] = experiment: Cmax in methicillin-resistant Staphylococcus aureus 36132 at 6 mg/kg administered daily for 4 days pretreated with 1 g vancomycin administered every 12 hrs for 4 days in in vitro pharmacokinetic-pharmacodynamic model with simulated endocardial vegetations; format: ADME, organism-based; set-up: dose 6 mg/kg; conditions: in vivo, 96 h; method in brief: as §1
Staphylococcus aureus [22] = experiment: Cmax in methicillin-susceptible Staphylococcus aureus 616 at 6 mg/kg administered daily for 4 days pretreated with 1 g vancomycin administered every 12 hrs for 4 days in in vitro pharmacokinetic-pharmacodynamic model with simulated endocardial vegetations; format: ADME, organism-based; set-up: dose 6 mg/kg; conditions: in vivo, 96 h; method in brief: as §1
Staphylococcus aureus [23] = experiment: Antimicrobial activity against methicillin-susceptible Staphylococcus aureus 616 at 6 mg/kg administered daily for 4 days pretreated with 1 g vancomycin administered every 12 hrs for 4 days in in vitro pharmacokinetic-pharmacodynamic model with simulated endocardial vegetations; format: functional; method in brief: as §2
Staphylococcus aureus [24] = experiment: Antimicrobial activity against methicillin-susceptible Staphylococcus aureus at 6 mg/kg administered daily for 4 days after 4 days of growth without antibiotic in in vitro pharmacokinetic-pharmacodynamic model with simulated endocardial vegetations
Staphylococcus aureus [25] = experiment: Cmax in methicillin-resistant Staphylococcus aureus 675 at 1 g administered every 12 hrs for 4 days in in vitro pharmacokinetic-pharmacodynamic model with simulated endocardial vegetations; format: ADME, organism-based; set-up: dose 1 g; conditions: in vivo; method in brief: as §1
Staphylococcus aureus [26] = experiment: Half life in methicillin-susceptible Staphylococcus aureus 616 at 1 g administered every 12 hrs for 4 days in in vitro pharmacokinetic-pharmacodynamic model with simulated endocardial vegetations; format: ADME, organism-based; conditions: in vivo; method in brief: as §1
Staphylococcus aureus [27] = experiment: Cmax in methicillin-susceptible Staphylococcus aureus 616 at 1 g administered every 12 hrs for 4 days in in vitro pharmacokinetic-pharmacodynamic model with simulated endocardial vegetations; format: ADME, organism-based; set-up: dose 1 g; conditions: in vivo; method in brief: as §1
Staphylococcus aureus [28] = experiment: Cmax in methicillin-resistant Staphylococcus aureus WB2 at 1 g administered every 12 hrs for 4 days in in vitro pharmacokinetic-pharmacodynamic model with simulated endocardial vegetations; format: ADME, organism-based; set-up: dose 1 g; conditions: in vivo; method in brief: as §1
Staphylococcus aureus [29] = experiment: Half life in methicillin-resistant Staphylococcus aureus 675 at 1 g administered every 12 hrs for 4 days in in vitro pharmacokinetic-pharmacodynamic model with simulated endocardial vegetations; format: ADME, organism-based; conditions: in vivo; method in brief: as §1
Staphylococcus aureus [30] = experiment: Cmax in methicillin-resistant Staphylococcus aureus 36132 at 1 g administered every 12 hrs for 4 days in in vitro pharmacokinetic-pharmacodynamic model with simulated endocardial vegetations; format: ADME, organism-based; set-up: dose 1 g; conditions: in vivo; method in brief: as §1
Staphylococcus aureus [31] = experiment: Cmax in methicillin-resistant Staphylococcus aureus WB1 at 1 g administered every 12 hrs for 4 days in in vitro pharmacokinetic-pharmacodynamic model with simulated endocardial vegetations; format: ADME, organism-based; set-up: dose 1 g; conditions: in vivo; method in brief: as §1
Staphylococcus aureus [32] = experiment: Half life in methicillin-resistant Staphylococcus aureus 36132 at 1 g administered every 12 hrs for 4 days in in vitro pharmacokinetic-pharmacodynamic model with simulated endocardial vegetations; format: ADME, organism-based; conditions: in vivo; method in brief: as §1
Staphylococcus aureus [33] = experiment: Half life in methicillin-resistant Staphylococcus aureus WB1 at 1 g administered every 12 hrs for 4 days in in vitro pharmacokinetic-pharmacodynamic model with simulated endocardial vegetations; format: ADME, organism-based; conditions: in vivo; method in brief: as §1

CCCCCCCCCC(=O)N[C@@H](Cc1c[nH]c2ccccc12)C(=O)N[C@H](CC(N)=O)C(=O)N[C@@H](CC(=O)O)C(=O)N[C@@H]1C(=O)NCC(=O)N[C@@H](CCCN)C(=O)N[C@@H](CC(=O)O)C(=O)N[C@H](C)C(=O)N[C@@H](CC(=O)O)C(=O)NCC(=O)N[C@H](CO)C(=O)N[C@@H]([C@H](C)CC(=O)O)C(=O)N[C@@H](CC(=O)c2ccccc2N)C(=O)O[C@@H]1C
t1/2 (Staphylococcus aureus [1]): 5.3 h | Cmax (Staphylococcus aureus [2]): 107.2 µg/mL | RatioAUC/MIC (Staphylococcus aureus [3]): 536.4 | t1/2 (Staphylococcus aureus [4]): 7.6 h | Cmax (Staphylococcus aureus [5]): 160.2 µg/mL | MIC (Staphylococcus aureus [6]): 0.125 µg/mL (≈ 0.0771 µM) | MIC (Staphylococcus aureus [7]): 0.25 µg/mL (≈ 0.154 µM) | Cmax (Staphylococcus aureus [8]): 98.3 µg/mL | t1/2 (Staphylococcus aureus [9]): 9.3 h | t1/2 (Staphylococcus aureus [10]): 8 h | t1/2 (Staphylococcus aureus [11]): 8.8 h | MIC (Staphylococcus aureus [12]): 0.25 µg/mL (≈ 0.154 µM) | MIC (Staphylococcus aureus [13]): 0.25 µg/mL (≈ 0.154 µM) | T99.9% (Staphylococcus aureus [14]): 4.8 h | T99.9% (Staphylococcus aureus [15]): 10.9 h | t1/2 (Staphylococcus aureus [16]): 8.4 h | MIC (Staphylococcus aureus [17]): 0.25 µg/mL (≈ 0.154 µM) | t1/2 (Staphylococcus aureus [18]): 7.9 h | Cmax (Staphylococcus aureus [19]): 106.1 µg/mL | T99.9% (Staphylococcus aureus [20]): 6.6 h | Cmax (Staphylococcus aureus [21]): 109.3 µg/mL | Cmax (Staphylococcus aureus [22]): 106.8 µg/mL | T99.9% (Staphylococcus aureus [23]): 9.46 h | T99.9% (Staphylococcus aureus [24]): 34.9 h

CN[C@H](CC(C)C)C(=O)N[C@H]1C(=O)N[C@@H](CC(N)=O)C(=O)N[C@H]2C(=O)N[C@H]3C(=O)N[C@H](C(=O)N[C@H](C(=O)O)c4cc(O)cc(O)c4-c4cc3ccc4O)[C@H](O)c3ccc(c(Cl)c3)Oc3cc2cc(c3O[C@@H]2O[C@H](CO)[C@@H](O)[C@H](O)[C@H]2O[C@H]2C[C@](C)(N)[C@H](O)[C@H](C)O2)Oc2ccc(cc2Cl)[C@H]1O [VANCOMYCIN]
Cmax (Staphylococcus aureus [25]): 32.9 µg/mL | t1/2 (Staphylococcus aureus [1]): 5.3 h | t1/2 (Staphylococcus aureus [26]): 7.4 h | Cmax (Staphylococcus aureus [27]): 31.7 µg/mL | Cmax (Staphylococcus aureus [28]): 33.4 µg/mL | t1/2 (Staphylococcus aureus [29]): 7.2 h | Cmax (Staphylococcus aureus [30]): 31.4 µg/mL | Cmax (Staphylococcus aureus [31]): 32.8 µg/mL | t1/2 (Staphylococcus aureus [32]): 6.9 h | t1/2 (Staphylococcus aureus [33]): 6.6 h

From ChEMBL document CHEMBL1255234, “daptomycin activity against Staphylococcus aureus following vancomycin exposure in an in vitro pharmacodynamic model with simulated endocardial vegetations” (Antimicrob Agents Chemother, 2008)
